UCH37 inh: blocks the human deubiquitinase UCH37 | Q9Y5K5 | purified proteasome/UCH37, Ub-AMC cleavage fluorescence | inhibition, % (no concentration beside the values) | 0.33% of 330,000 active | AID 588478;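 active = mean inhibition over replicate wells above about 20%, limit read from the data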;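 note: 0% = compound-free wells with enzyme and 100% = wells lacking proteasome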
Target sequence (Q9Y5K5 whole entry, looked up): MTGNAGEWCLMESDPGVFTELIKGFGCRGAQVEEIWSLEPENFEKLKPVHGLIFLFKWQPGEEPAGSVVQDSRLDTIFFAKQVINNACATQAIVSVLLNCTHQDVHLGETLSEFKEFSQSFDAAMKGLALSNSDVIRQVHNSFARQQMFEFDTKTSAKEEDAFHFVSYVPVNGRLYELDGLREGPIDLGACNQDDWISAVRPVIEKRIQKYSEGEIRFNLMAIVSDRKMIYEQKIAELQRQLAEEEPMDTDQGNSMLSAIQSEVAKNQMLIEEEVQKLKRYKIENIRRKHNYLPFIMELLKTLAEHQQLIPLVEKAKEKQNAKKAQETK
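system = Proteasome-associated human UCH37 deubiquitinase | amount = 0.15 nM proteasome as dispensed | medium = pH 7.4 Tris-HCl (50 mM) with ovalbumin, ATP-MgCl2, DTT | incubation = 30 min preincubation with enzyme, 25 min cleavage at room temperature | detection = AMC fluorescence 355/460 nm | read-out basis = percent inhibition | controls = no-proteasome and no-compound wells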
Casp6 inh: caspase-6 (human) enzyme inhibition | P55212 | purified caspase-6, Z-VEID-R110 cleavage fluorescence | inhibition, % at 12.5 µM | 0.53% of 350,000 active;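 active = mean inhibition across replicates at least about 35%, with every replicate also reaching that limit, limit read from the data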;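 note: 0% = median of neutral control wells and 100% = no fluorescence left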
Target sequence (P55212 24-179 limits assumed): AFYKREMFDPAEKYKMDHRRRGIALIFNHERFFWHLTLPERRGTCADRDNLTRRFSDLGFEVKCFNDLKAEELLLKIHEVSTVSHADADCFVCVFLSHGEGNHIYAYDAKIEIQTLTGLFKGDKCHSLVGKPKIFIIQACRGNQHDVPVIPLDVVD
Target sequence (P55212 194-293 limits assumed): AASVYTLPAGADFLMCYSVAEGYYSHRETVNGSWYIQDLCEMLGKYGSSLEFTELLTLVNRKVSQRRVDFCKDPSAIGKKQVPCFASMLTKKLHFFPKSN
LEDGF integ inh: blocks HIV-1 LEDGF/p75-dependent DNA integration; TR-FRET IN-LEDGF/p75 DNA integration, Eu/Cy5; inhibition, % at 3.7 µM; 0.64% of 370,000 active;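 active = inhibition above the screen-wide mean plus 3 SD, cut at about 13% in these data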;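 note: signal is the Cy5 over europium emission ratio at 671 and 618 nm; 0% = plate median of compound wells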
NSD2 HMT inh: NSD2 (human) methyltransferase inhibition | O96028 | NSD2 peptide methylation, AlphaScreen, 120 min | inhibition, % at 12.5 µM | 0.54% of 310,000 active; in the data active = inhibition above about 50%
TDP2 absorb: blocks human TDP2 phosphodiesterase activity; inhibition, % at 12.8 µM; recombinant TDP2, T5PNP hydrolysis, p-nitrophenol absorbance 415 nm; 0.34% of 370,000 active;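 active = inhibition above the mean of all tested compounds plus 3 SD, set per campaign, cut at about 25% in these data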;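 note: 0% = DMSO with enzyme and 100% = buffer with substrate but no TDP2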
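Test system: human TDP2 enzyme; Input: 120 nM TDP2 per well; Buffer or medium: Mg2+-containing Tris-HCl buffer, pH 7.5; Reagent: 5 mM T5PNP; Dosing: 12.8 µM single point, 1% DMSO; Incubation: reaction 2 h, 37 °C; Detection: p-Nitrophenol epi absorbance; Read-out: % inhibition relative to enzyme-containing and enzyme-free wells; Replicates: single well per compound.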
Active calls of the source: *; / = not tested or not shown; ! = not active in a repeat. This is a sample that favours compounds with a hit; in the whole collection about 1.3% have one here.

SMILES	UCH37 inh	Casp6 inh	LEDGF integ inh	NSD2 HMT inh	TDP2 absorb
CCOc1ccc(N=Nc2c(=O)[nH]n3c(C)cc(C)nc23)cc1	25*	0	-5	4	6
COc1ccc(/C=N/NC(=O)c2ccncc2)c(OC)c1	/	-2	-5	3	-12
Cc1cc(=O)n2c3c(c4c(cc13)c(CN(C)C)cc(=O)n4C)OC2	/	99*	2	/	86*
Cc1cccc(/C=C2/Sc3ccc(C(=O)NCCCN4CCOCC4)cc3NC2=O)c1	/	4	-3	-2	0
CCn1c(/C=C/N(C)c2ccccc2)[n+](CC)c2ccc(Cl)cc21	23*	/	-2	5	-5
N/C(=N\N=Cc1ccco1)SC1CC(=O)N(c2ccccc2)C1=O (configuration not stated)	7	/	/	/	/
CCOC(=O)C1=C(O)/C(=C\c2cccs2)N=C1C	10	/	4	-1	-8
O=C(NN=Cc1cn[nH]c1-c1ccc(F)cc1)c1ccncc1	3	/	/	/	/
OCCNCc1cccc(OCc2ccc(Cl)cc2)c1	5	-2	0	3	-1
CCOC(=O)C1=C(C)Nc2ccccc2N/C1=N\S(=O)(=O)c1cc(C(=O)O)ccc1Cl	3	37*	-2	5	3
CC1(OC(=O)CCc2ccccc2)C(=O)C=C2C=C(c3ccc(C#N)cc3)N(Cc3ccco3)C=C2C1=O (configuration not stated)	-1	/	17*	/	-18
O=S(=O)(O)c1cccc2cccc(Nc3ccccc3)c12	-34	56*	-2	36	13
O=C(Cc1ccccn1)NCC[C@@H]1CC[C@@H](NC(=O)c2ccccc2F)[C@H](CO)O1	/	35*	/	/	/
COc1ccc(C(=O)/C=C/c2cccc(OCc3ccccc3)c2)cc1CSCC(=O)O	10	44*	1	43	8
Cc1ccc(S(=O)(=O)C(C#N)c2nc3ccccc3nc2N2CCCC2)cc1 (configuration not stated)	/	/	7	/	37*
CCOc1cc(C=NNC(=O)c2nn(C)cc2Br)ccc1OCc1ccccc1	2	/	/	/	/
COc1ccccc1NS(=O)(=O)c1cccc(C(=O)NN=C2CC(=O)CC(C)(C)C2)c1	6	/	/	/	/
COc1ccc(CCNC(=O)c2cc3cccc(OC)c3oc2=O)cc1OC	3	44*	0	0	8
O=C(O)CN1C(=O)/C(=C\c2cccc(OC(=O)c3ccco3)c2)SC1=S	12	2	4	-1	12
CC(=NOC(=O)c1cccc(C)c1)c1sc(-c2ccccc2)nc1C	-20	/	/	/	/
CCC1=NN(C(=O)c2ccccc2O)C(O)(c2ccccc2)C1 (configuration not stated)	/	72*	6	8	-10
O=C(/C=C/c1ccc([N+](=O)[O-])cc1)N1CCN(Cc2ccccc2)CC1	2	1	5	-2	3
O=C(/C=C/c1ccco1)N1CCN(S(=O)(=O)c2ccccc2)CC1	4	48*	10	-1	-1
Cc1ccc(S(=O)(=O)NN=C/C=C/c2ccccc2)cc1	6	/	/	/	/
COc1ccc(N(CC(=O)NN=C(C)c2ccc(C)cc2)S(=O)(=O)c2ccccc2)cc1	3	/	/	/	/
SMILES	UCH37 inh	Casp6 inh	LEDGF integ inh	NSD2 HMT inh	TDP2 absorb
CCC1=NN2C(=N)/C(=C\c3cccn3-c3ccc(Cl)cc3)C(=O)N=C2S1	2	0	-2	9	3
COc1ccc(C=NNS(=O)(=O)c2ccc(C)cc2)cc1COc1ccccc1[N+](=O)[O-]	4	/	/	/	/
N#Cc1c(NC(=O)c2ccccc2Cl)n(Cc2ccccc2)c2nc3ccccc3nc12	/	100*	16*	98*	81*
CC(=NNc1ccc([N+](=O)[O-])cc1)c1ccc(N2CCOCC2)cc1	2	/	/	/	/
COc1ccccc1N(CC(=O)NCCSCc1ccccc1Cl)S(C)(=O)=O	5	39*	-2	2	1
CCS(=O)(=O)C1=NN2C(=N)/C(=C\c3ccc(OCCOc4cccc(OC)c4)c(OC)c3)C(=O)N=C2S1	4	45*	2	20	2
COc1ccccc1C=NN1CCN(c2ccc(Cl)cc2)CC1	6	/	/	/	/
COc1ccc(-c2nn(-c3ccccc3)cc2/C=C2/SC(=S)N(CCC(=O)O)C2=O)cc1	9	47*	0	-2	11
CC(N=Nc1nc2ccccc2s1)=NNc1ccccc1O	1	/	/	/	/
Cc1ccc([N+](=O)[O-])cc1S(=O)(=O)Nc1ccc(C(=O)N2CCN(C(=O)c3ccco3)CC2)cc1	1	54*	1	0	10
O=C(O)COc1ccccc1/C=N/NC(=O)CSc1nnc(SCc2ccc(Cl)cc2)s1	/	23	6	3	-23
CCOC(=O)c1c(C)c(C(=O)NCc2ccc(OC)cc2)c(C)n1C	3	48*	-4	2	-3
C[C@@H]1CN([C@@H](C)CO)S(=O)(=O)c2ccc(-c3ccc(C#N)cc3)cc2O[C@@H]1CN(C)Cc1ccccn1	/	45*!	-3	/	8
Cn1ccsc1=NC(=O)c1ccc([N+](=O)[O-])o1	13	49*	3	4	15
O=C(NNc1cc(N2CCOCC2)nc(N2CCOCC2)n1)c1ccc(Cl)c(Cl)c1	3	6	1	3	-13
O=C(CSC1CN(C(c2ccccc2)c2ccccc2)C1)NN=Cc1ccc(Cl)cc1Cl	2	/	/	/	/
Cc1ccc(-n2nnnc2Sc2nc([N+](=O)[O-])nn2C)cc1C	20*	/	-1	-1	6
Cc1ccc(NC(=O)CN(C)CC(=O)Nc2ccccc2Oc2ccccc2)cc1	1	0	-4	7	18
COc1ccc(C2SCC(=O)N2CCCN(C)C)cc1 (configuration not stated)	34*	/	2	19	-17
NCC[C@@H]1CC[C@H](NC(=O)c2ccccc2F)[C@@H](CO)O1	/	39*	/	/	/
COc1cccc(C=NNC(=O)c2cc(C34CC5CC(CC(C5)C3)C4)[nH]n2)c1	0	/	/	/	/
C=CC1=C(C(=O)O)N2C(=O)C(NC(=O)Cc3ccccc3)C2SC1 (configuration not stated)	1	96*	0	2	-1
O=C(NN=Cc1ccccc1F)c1ccc(-c2ccccc2)cc1	5	/	/	/	/
CC(=NNC(=O)c1cccc(S(=O)(=O)N2CCCC2)c1)c1ccc(F)cc1	1	/	/	/	/
CC(C)(C)OC(=O)NCCCC[C@H](NC(=O)[C@H](Cc1c[nH]c2ccccc12)NC(=O)OCc1ccccc1)C(=O)O	1	39*	-3	12	8
CCOc1ccc(S(=O)(=O)Nc2cccc(C(=O)N(C)CC(=O)Nc3ccc(OC)cc3)c2)cc1	1	3	44*	0	9
CCOc1ccc(C=NNC(=S)NC2CC3CC2C2C=CCC32)cc1 (configuration not stated)	5	/	/	/	/

Bioassay records from PubChem BioAssay.
